Measurements from different studies.
Each line is one published result; the experiments were not run side by side.
Target: Testis-specific serine/threonine-protein kinase 3 (TSSK3, Homo sapiens, UniProt Q96PN8)
Tested at: 1 µM
Sequence (Q96PN8 1-268, as in one of the studies): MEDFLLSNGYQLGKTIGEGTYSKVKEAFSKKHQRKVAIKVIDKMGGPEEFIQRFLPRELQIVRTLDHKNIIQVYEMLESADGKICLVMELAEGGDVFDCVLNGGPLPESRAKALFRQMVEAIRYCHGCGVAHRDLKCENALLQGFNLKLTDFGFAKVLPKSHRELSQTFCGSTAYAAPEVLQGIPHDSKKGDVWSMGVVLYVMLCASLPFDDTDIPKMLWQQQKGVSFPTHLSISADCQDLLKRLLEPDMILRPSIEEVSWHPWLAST

C[C@@H]1CCN(c2nccc(-c3cnn4ncccc34)n2)C1 — remaining binding (binding): 78%
O=C(NCCCN1CCOCC1)c1ccc(Nc2ncc(Cl)c(-c3ccc(Cl)s3)n2)cc1 — remaining binding (binding, competition with immobilised ligand): 100%
O=C(Nc1c[nH]nc1C(=O)NC1CCNCC1)c1cc(F)cc(F)c1 — remaining binding (binding, competition with immobilised ligand): 100%
Cc1cnc(Nc2ccc(C(=O)N3CCC(N4CCCC4)CC3)cc2)nc1-c1cc2ccccc2s1 — remaining binding (binding, competition with immobilised ligand): 84%
CCCCN(CCCC)C(=O)CN1C[C@H](c2cc(OC)c3c(c2)OCO3)[C@@H](C(=O)O)[C@@H]1CC(C)(C)CCC — remaining binding (cell-free assay, competition with immobilised ligand): 100%
Nc1ncc2c(n1)-c1c([nH]c3ccc(C#CC4CC4)cc13)CCCC2 — remaining binding (binding, competition with immobilised ligand): 70%
COc1cnc(Nc2cccc(S(N)(=O)=O)c2)nc1N1CCN(c2ccccc2)C(=O)C1 — remaining binding (binding, competition with immobilised ligand): 90%
N[C@H]1CCN(c2nccc(-c3cnn4ncccc34)n2)C1 — remaining binding (binding): 88%
O=C(c1ccc(Nc2ncc(Cl)c(-c3ccc(Cl)s3)n2)cc1)N1CCC(N2CCCC2)CC1 — remaining binding (binding, competition with immobilised ligand): 100%
CNC(=O)[C@@H]1CC[C@@H](n2c(-c3ccc4cnccc4c3)nc3ccc(C(=O)NCc4cccc(C(N)=O)c4)cc32)C1 — remaining binding (binding, competition with immobilised ligand): 100%
C[C@H](c1ccc(F)cc1)N(Cc1cccc(C(=O)O)c1)C(=O)c1cnc2ccccc2c1 — remaining binding (cell-free assay, competition with immobilised ligand): 64%
C=CC(=O)N1CCC(C(=O)NCC(=O)N2CCN(c3nc(-c4cnc(N)nc4C(F)F)nc(N4CCOCC4)n3)CC2)CC1 — remaining binding (binding, competition with immobilised ligand): 100%
c1cnn2ncc(-c3ccnc(N4CCC45COC5)n3)c2c1 — remaining binding (binding): 98%
CN([C@@H]1CCc2c(CC(=O)O)c3cc(S(C)(=O)=O)ccc3n2C1)S(=O)(=O)c1ccc(F)cc1 — remaining binding (cell-free assay, competition with immobilised ligand): 100%
CN(C)c1ncc(F)c(-c2cnn3ncccc23)n1 — remaining binding (binding): 99%
CNC(=O)Nc1ccc2c(c1)[C@@]1(CC2)OC(=O)N(CC(=O)N(Cc2ccc(F)cc2)[C@@H](C)C(F)(F)F)C1=O — remaining binding (cell-free assay, competition with immobilised ligand): 100%
COc1ccnn2ncc(-c3ccnc(N(C)C)n3)c12 — remaining binding (binding): 100%
O=C(Nc1ccc(Oc2ccc(F)cc2)cc1)N1CCc2ncccc2[C@H]1c1ccc(F)cc1 — remaining binding (cell-free assay, competition with immobilised ligand): 98%
F[C@@H]1CCN(c2nccc(-c3cnn4ncccc34)n2)C1 — remaining binding (binding): 100%
C[C@@]1(Cc2ccc(C#N)cc2)C(=O)N(c2cc(Cl)cc(Cl)c2)c2ncc(C(=O)NC3(c4nc(C5CCC5)no4)CC3)n21 — remaining binding (cell-free assay, competition with immobilised ligand): 100%
